Here are results for seven molecules from ChEMBL document CHEMBL4138204, “Polyoxygenated Steroids from the Sponge Clathria gombawuiensis” (J Nat Prod, 2017).

Each structure is given as a SMILES string. Calls of active or inactive are those of the source. The calls are words filed in the database; no cut-off is given here. Where only a bound is given, the exact number is not on record here.

A short description of experiment [1]: Inhibition of isocitrate lyase (unknown origin).
A further experiment concerns K562. The experiment is described as follows: Cytotoxicity against human K562 cells after 72 hrs by MTT assay. The experiment is classed as functional, cell-based. As to conditions: K562, 72 h. On the technique in general: Formazan colour is commonly taken as a measure of viable cells.
The subject of another experiment is A549. The experiment is described as follows: Cytotoxicity against human A549 cells after 72 hrs by MTT assay. The experiment is classed as functional, cell-based. The following applies: A549, 72 h.
A further experiment has as its system Staphylococcus aureus. The experiment in a line: Antibacterial activity against Staphylococcus aureus ATCC 6538P measured after 24 hrs. The experiment is classed as functional.
The next experiment concerns Bacillus spizizenii. The experiment is described as follows: Antibacterial activity against Bacillus subtilis ATCC 6633 measured after 24 hrs. It counts as functional. The following applies: ATCC 6633, 24 h.
For another experiment, the system named is Kocuria rhizophila. The experiment is described as follows: Antibacterial activity against Kocuria rhizophila NBRC 12708 measured after 24 hrs. It counts as functional. As to conditions: NBRC 12708, 24 h.
For a further experiment, the system named is Salmonella typhimurium. The experiment is described as follows: Antibacterial activity against Salmonella enterica ATCC 14028 measured after 24 hrs. It counts as functional, Salmonella enterica subsp. enterica serovar Typhimurium. The following applies: ATCC 14028, 24 h.
The test system of a further experiment is Proteus hauseri. The experiment in a line: Antibacterial activity against Proteus hauseri NBRC 3851 measured after 24 hrs. The experiment is classed as functional. As to conditions: NBRC 3851, 24 h.
A further experiment relates to Escherichia coli. The experiment is described as follows: Antibacterial activity against Escherichia coli ATCC 35270 measured after 24 hrs. It counts as functional. As to conditions: ATCC 35270, 24 h.
The next experiment concerns Candida albicans. The experiment in a line: Antifungal activity against Candida albicans ATCC 10231 measured after 48 to 72 hrs. The experiment is classed as functional.
A further experiment concerns Trichophyton rubrum. The experiment is described as follows: Antifungal activity against Trichophyton rubrum IFO 9185 measured after 48 to 72 hrs. The experiment is classed as functional.
In experiment [2] the test system is Trichophyton mentagrophytes. The experiment is described as follows: Antifungal activity against Trichophyton mentagrophytes IFO 40996 measured after 48 to 72 hrs. It counts as functional.
The next experiment deals with Aspergillus fumigatus. The experiment in a line: Antifungal activity against Aspergillus fumigatus HIC 6094 measured after 48 to 72 hrs. The experiment is classed as functional.
Experiment [3] in a line: Inhibition of recombinant sortase A (unknown origin) using Dabcyl-QALPETGEE-Edans as substrate measured after 1 hr by fluorescence assay. The arrangement: species or system Bacteria.
The target of experiment [4] is Sodium/potassium-transporting ATPase. The experiment is described as follows: Inhibition of potassium-activated sodium/potassium ATPase in human placenta using 3-Omethylfluorescein phosphate as substrate measured for 90 secs by fluorescence assay.
Experiment [5] concerns C2C12. The experiment is described as follows: Activation of AMPKalpha phosphorylation at Thr172 in mouse C2C12 cells at 20 uM after 30 mins by Western blot analysis. The experiment is classed as cell-based. The procedure, abridged:
(§1)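 Differentiated mouse C2C12 skeletal myoblasts were given compounds at 20 μM, or Aicar (0.2 mM, AMPK activator), for 30 min. pAMPK (Thr172) and pACC (Ser79) were quantified by Western blot. Mean ± SD of 2–4 independent experiments, compared with vehicle by ANOVA.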
For orientation: In western blotting, separated proteins are transferred to a membrane and probed.

Experiment [6] deals with C2C12. The experiment in a line: Activation of AMPKalpha in mouse C2C12 cells assessed as increase in phosphorylation of ACC at Ser79 at 20 uM after 30 mins by Western blot analysis. It counts as cell-based. In short, it runs like this:
as §1

The species named for experiment [7] is Mus musculus. The experiment is described as follows: Activation of AMPKalpha in differentiated mouse 3T3L1 cells assessed as increase in 2-NBDG uptake pretreated for 30 mins followed by 2-NBDG addition measured after 1 hr by fluorescence assay. The procedure, abridged:
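2-NBDG uptake in differentiated 3T3-L1 adipocytes. Cells got compounds at several concentrations, or 100 nM insulin as a positive control. After 1 h incubation, fluorescence was read at ex/em 450/535 nm. Mean ± SD (n = 3), compared with vehicle by ANOVA.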

Experiment [8] is filed under the species Mus musculus. The experiment in a line: Activation of AMPKalpha in differentiated mouse 3T3L1 cells assessed as increase in 2-NBDG uptake at 20 uM by fluorescence microscopic analysis. In short, it runs like this: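 Differentiated 3T3-L1 adipocytes were treated with 20 μM compound or 100 nM insulin as a positive control, then exposed to 2-NBDG as the fluorescent glucose analogue. Uptake was imaged by fluorescence microscopy as green signal inside the cells.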

Experiment [9] concerns C2C12. The experiment in a line: Activation of AMPKalpha phosphorylation at Thr172 in mouse C2C12 cells at 5 to 20 uM after 30 mins in presence of AMPK inhibitor dorsomorphin by Western blot analysis. The experiment is classed as cell-based. In short, it runs like this: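 C2C12 myoblasts were exposed to compound at 5, 10 and 20 μM for 30 min, with compound C pretreatment used to test AMPK dependence. pAMPK (Thr172) was measured by Western blot. Mean ± SD (n = 3), compared with control.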

For `CC(C)C[C@H](O)C[C@@H](C)[C@H]1CC(=O)[C@@H]2[C@@H]3[C@@H](O)[C@H](O)[C@H]4[C@H](O)[C@@H](O)CC[C@]4(C)[C@H]3CC[C@]12C`, the IC50 in experiment [1] was more than 128 µM; with K562 it was more than 10 µM; in the experiment on A549, more than 10 µM; in experiment [3], more than 128 µM; in [4], more than 128 µM. In addition, the minimum inhibitory concentration (MIC) in the experiment with Staphylococcus aureus, against Bacillus spizizenii, against Kocuria rhizophila, against Salmonella typhimurium, in the experiment with Proteus hauseri and in the experiment on Escherichia coli was more than 128 µM each time. Further, the MIC (against Candida albicans; in the experiment with Trichophyton rubrum; in experiment [2]; against Aspergillus fumigatus) was more than 128 µM in each case. Moreover, the outcome with C2C12 [5] and in the experiment with C2C12 [6] was Active.

Regarding `CC(C)[C@@H](CC[C@@H](C)[C@H]1CC(=O)[C@@H]2[C@@H]3[C@@H](O)[C@H](O)[C@H]4C[C@@H](O)CC[C@]4(C)[C@H]3CC[C@]12C)[C@@H](C)O`, the IC50 in [1] was more than 128 µM; with K562, more than 10 µM; with A549, more than 10 µM; in experiment [3], more than 128 µM; in [4], more than 128 µM. Also, the MIC with Staphylococcus aureus, with Bacillus spizizenii, against Kocuria rhizophila, in the experiment with Salmonella typhimurium, with Proteus hauseri and with Escherichia coli was more than 128 µM each time. The MIC (with Candida albicans; against Trichophyton rubrum; in [2]; with Aspergillus fumigatus) was more than 128 µM each time. Further, the Activity entry in the experiment filed under Mus musculus [7] is “Dose-dependent effect”. Besides, the result in the experiment filed under Mus musculus [8], with C2C12 [5] and in the experiment on C2C12 [6] was Active.

As to `CC(C)[C@H](C)[C@@H](O)C[C@@H](C)[C@H]1CC(=O)[C@H]2[C@@H]3[C@@H](O)[C@H](O)[C@H]4[C@H](O)[C@@H](O)CC[C@]4(C)[C@H]3CC[C@]12C`, the half-inhibitory concentration (IC50) in [1] is more than 128 µM; in the experiment on K562, more than 10 µM; in the experiment with A549, more than 10 µM; in experiment [3], more than 128 µM; in [4], more than 128 µM. The MIC in the experiment on Staphylococcus aureus, against Bacillus spizizenii, in the experiment with Kocuria rhizophila, against Salmonella typhimurium, in the experiment with Proteus hauseri and against Escherichia coli was more than 128 µM in each case. Also, the MIC (against Candida albicans; against Trichophyton rubrum; in [2]; in the experiment with Aspergillus fumigatus) was more than 128 µM in each case. The Activity entry in the experiment filed under Mus musculus [7] was “Dose-dependent effect”. In addition, the outcome in the experiment listed under Mus musculus [8], in the experiment with C2C12 [5] and with C2C12 [6] was Active.

Regarding `CC(C)C[C@@H](O)[C@H](O)[C@@H](C)[C@H]1CC(=O)[C@@H]2[C@@H]3[C@@H](O)[C@H](O)[C@H]4[C@H](O)[C@@H](O)CC[C@]4(C)[C@H]3CC[C@]12C`, the IC50 in [1] is more than 128 µM; in the experiment on K562 it was more than 10 µM; in the experiment with A549 it was more than 10 µM; in experiment [3], more than 128 µM; in experiment [4], more than 128 µM. Further, the MIC against Staphylococcus aureus, against Bacillus spizizenii, in the experiment on Kocuria rhizophila, in the experiment on Salmonella typhimurium, in the experiment on Proteus hauseri and in the experiment on Escherichia coli was more than 128 µM each time. Further, the MIC (in the experiment on Candida albicans; in the experiment with Trichophyton rubrum; in [2]; against Aspergillus fumigatus) was more than 128 µM in each case. Besides, the Activity result in the experiment filed under Mus musculus [7] was “Dose-dependent effect”. For the same molecule, the outcome in the experiment listed under Mus musculus [8], with C2C12 [5] and in the experiment with C2C12 [6] was Active.

`CC(C)[C@H](C)[C@@H](O)[C@H](O)[C@@H](C)[C@H]1CC(=O)[C@@H]2[C@@H]3[C@@H](O)[C@H](O)[C@H]4[C@H](O)[C@@H](O)CC[C@]4(C)[C@H]3CC[C@]12C`: the IC50 in experiment [1] was more than 128 µM; in the experiment on K562, more than 10 µM; in the experiment with A549, more than 10 µM; in experiment [3] it was more than 128 µM; in experiment [4], more than 128 µM. The MIC in the experiment on Staphylococcus aureus, against Bacillus spizizenii, against Kocuria rhizophila, against Salmonella typhimurium, in the experiment on Proteus hauseri and in the experiment with Escherichia coli was more than 128 µM in each case. For the same molecule, the minimum inhibitory concentration (MIC) (in the experiment on Candida albicans; against Trichophyton rubrum; in experiment [2]; against Aspergillus fumigatus) was more than 128 µM throughout. Besides, the Activity entry in the experiment filed under Mus musculus [7] is “Dose-dependent effect”. In addition, the result in the experiment listed under Mus musculus [8], with C2C12 [5] and with C2C12 [6] was Active.

Regarding `CC(C)[C@H](C)[C@@H](O)[C@H](O)[C@@H](C)[C@H]1CC(=O)[C@H]2[C@@H]3[C@@H](O)[C@H](O)[C@H]4[C@H](O)[C@@H](O)CC[C@]4(C)[C@H]3CC[C@]12C`, the IC50 in [1] was more than 128 µM; in the experiment with K562, more than 10 µM; in the experiment with A549, more than 10 µM; in experiment [3], more than 128 µM; in [4], more than 128 µM. Moreover, the MIC in the experiment with Staphylococcus aureus, against Bacillus spizizenii, in the experiment on Kocuria rhizophila, in the experiment on Salmonella typhimurium, in the experiment with Proteus hauseri and against Escherichia coli was more than 128 µM throughout. Besides, the MIC (against Candida albicans; in the experiment on Trichophyton rubrum; in [2]; in the experiment with Aspergillus fumigatus) was more than 128 µM in each case. Besides, the Activity entry in the experiment filed under Mus musculus [7] is “Dose-dependent effect”. In addition, the outcome in the experiment listed under Mus musculus [8], in the experiment on C2C12 [5] and in the experiment on C2C12 [6] was Active. For the same molecule, in the experiment on C2C12 [9], the result was inactive.

`CC(C)[C@H](C)[C@@H](O)[C@H](O)[C@@H](C)[C@H]1CC(=O)[C@@H]2[C@@H]3[C@@H](OS(=O)(=O)O)[C@H](O)[C@H]4[C@H](O)[C@@H](O)CC[C@]4(C)[C@H]3CC[C@]12C`: the IC50 was more than 128 µM in [1]; more than 10 µM in the experiment with K562; more than 10 µM with A549; more than 128 µM in experiment [3]; more than 128 µM in experiment [4]. Besides, the MIC with Staphylococcus aureus, against Bacillus spizizenii, with Kocuria rhizophila, with Salmonella typhimurium, in the experiment on Proteus hauseri and in the experiment on Escherichia coli was more than 128 µM in each case. Also, the MIC (against Candida albicans; against Trichophyton rubrum; in experiment [2]; against Aspergillus fumigatus) was more than 128 µM in each case. Moreover, the result in the experiment with C2C12 [5] and with C2C12 [6] was Active.

The IC50 is the concentration at which inhibition is half-maximal. By MIC is commonly meant the least concentration at which growth counts as inhibited.
